KCNQ1 pot: potentiates or activates the human KCNQ1 potassium channel; P51787; CHO-K1 KCNQ1, thallium flux FluxOR fluorescence; stronger effect = higher value; B-score at 10 µM; 310,000 tested, 0.35% active; AID 2648;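 active means fluorescence ratio B-score, a plate-corrected score, at least three library SD, with initial intensity B-score within 5 SD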
Target sequence (P51787 whole entry, looked up): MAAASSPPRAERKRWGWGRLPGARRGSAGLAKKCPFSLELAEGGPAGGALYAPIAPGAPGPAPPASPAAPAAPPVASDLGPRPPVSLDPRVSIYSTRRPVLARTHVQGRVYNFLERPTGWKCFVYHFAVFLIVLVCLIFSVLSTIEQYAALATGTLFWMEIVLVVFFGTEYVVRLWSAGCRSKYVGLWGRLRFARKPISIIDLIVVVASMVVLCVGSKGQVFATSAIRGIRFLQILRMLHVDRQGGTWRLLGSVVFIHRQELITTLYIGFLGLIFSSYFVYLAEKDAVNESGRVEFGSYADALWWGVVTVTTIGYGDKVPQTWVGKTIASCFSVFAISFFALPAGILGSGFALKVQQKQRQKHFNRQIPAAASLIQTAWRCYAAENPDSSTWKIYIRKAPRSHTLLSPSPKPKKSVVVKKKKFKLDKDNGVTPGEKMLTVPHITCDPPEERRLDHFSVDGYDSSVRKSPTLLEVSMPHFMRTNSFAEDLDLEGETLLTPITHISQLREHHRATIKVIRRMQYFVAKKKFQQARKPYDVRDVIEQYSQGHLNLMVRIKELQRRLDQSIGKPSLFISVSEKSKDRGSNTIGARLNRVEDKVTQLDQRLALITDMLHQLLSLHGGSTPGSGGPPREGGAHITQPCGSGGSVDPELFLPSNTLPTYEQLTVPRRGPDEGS
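Schedule – 37 °C overnight plating, 90-min dark dye load, 20-min compound pretreatment · System – stable KCNQ1 CHO-K1 line · Probe or stimulus – thallium- and potassium-containing depolarizing buffer · Measured by – kinetic FluxOR fluorescence, 10 s baseline plus 110 s post-stimulus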
KCNK9 block: inhibitors of human KCNK9 two-pore domain potassium channel | HEK293 KCNK9, FluxOR thallium flux fluorescence; stronger effect = lower value | 310,000 tested, 1.2% active | B-score at 10 µM;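 active means ratio B-score over 3 SD below the library mean, with starting fluorescence within 5 SD of its mean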;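 further: negative B-score means less thallium flux so channel inhibition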
KCNK3 block: human KCNK3 channel inhibition, primary screen | O14649 | B-score at 10 µM | CHO-KCNK3 thallium flux, FluxOR fluorescence; stronger effect = lower value | 340,000 tested, 0.84% active;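 active means B-score under library mean minus 4 SD, starting fluorescence ratio at most library mean plus 5 SD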;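 further: more negative B-score means stronger inhibition of thallium flux through KCNK3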
Kir21 block: inhibitors of mouse Kir2.1 inward-rectifier potassium channel; 310,000 tested, 0.85% active; AID 1672; HEK293-Kir2.1, FluxOR thallium flux fluorescence; stronger effect = lower value; B-score at 10 µM; P35561;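 active means fluorescence ratio B-score at or below minus 3 SD of library scores, with starting-brightness B-score within 2 SD, cut at about -4.2 in these data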;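 further: channel flux triggered by added potassium and thallium sulfate stimulus; B-score of peak minus minimum fluorescence over baseline after thallium stimulus; more negative B-score means stronger Kir2.1 block with less thallium influx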
KCNQ1 inh: inhibitors of human KCNQ1 potassium channel | CHO-K1 KCNQ1, FluxOR thallium flux fluorescence; stronger effect = higher value | B-score at 10 µM | P51787 | 310,000 tested, 1.3% active;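 active means compounds whose thallium flux B-score, printed positive for inhibition, exceeds three library SD while starting fluorescence stays within three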;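 further: channel opened by potassium depolarization with thallium stimulus after 20 min compound exposure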
hERG rescue: compounds protecting human hERG from proarrhythmic drug block; Q12809; CHO-hERG, FluxOR thallium flux, dofetilide IC70 present; activation (rescue from dofetilide block), less the hit threshold, % at 10 µM; 310,000 tested, 0.51% active;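 active means activation above the mean of controls blocked by dofetilide plus 5 SD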;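 further: thallium influx through hERG after potassium depolarization seen as dye fluorescence rise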
Active calls of the source: *; i = inactive; . = not tested or not shown. Rows were chosen to be rich in hits. Some 3.8% of all compounds tested hit in one or more screens of this group.

SMILES | KCNQ1 pot | KCNK9 block | KCNK3 block | Kir21 block | KCNQ1 inh | hERG rescue
CC(=O)CC(=O)Nc1ncc(C(F)(F)F)cc1Cl | i | i | i | -1 | i | -7
COc1ccc(OCC(O)Cn2c(=N)n(Cc3ccccc3)c3ccccc32)cc1 (stereo not drawn) | i | i | i | -7.3* | i | -20
CC(C(=O)Nc1ccccc1Oc1ccccc1)c1ccccc1 (stereo not drawn) | i | i | i | -5* | i | 3
Cc1ccccc1NC(=O)c1ccc2c(c1)OCCO2 | i | i | i | -2.5 | i | -4
CC(C)(C)OC(=O)NCCc1nnc(SCc2ccccc2Cl)o1 | i | i | i | -5.5* | i | -4
Cc1ccc(S(=O)(=O)Oc2ccccc2/C=C2/SC(=O)NC2=O)cc1 | i | i | i | -2 | 9* | -11
COc1ccc(CN2CCc3c([nH]c4ccccc34)C2)cc1Br | i | i | i | -4.3* | i | -15
Cc1nnc(SCc2cc(=O)oc3cc(O)ccc23)n1Cc1ccccc1 | i | i | i | -0.01 | i | 11*
CC(=O)Nc1ccc(OC(=O)N2CCCC2)cc1 | i | i | i | -0.17 | i | -11
Cc1nn(C)cc1/C=C/C(=O)c1ccc(O)cc1 | i | i | i | 0.35 | i | 6.2*
CCOC(=O)c1c(-c2ccccc2)oc2ccc(OCC(O)CN(C)C)cc12 (stereo not drawn) | i | i | i | -7.8* | i | -14
CCc1nnc(SCC(=O)NC2CCCC2)nc1CC | i | i | i | 0 | i | -3
CC(=O)Nc1ccc(NC(=O)C(C)OC(=O)c2ccc3[nH]c(C)c(C)c3c2)cc1 (stereo not drawn) | i | i | i | -0.74 | i | -15
COc1ccc(C)cc1NS(=O)(=O)c1ccc2c(c1)N(C)CCO2 | i | i | i | -5.6* | i | 1
N#Cc1c(-n2cccc2/C=N/O)sc2c1CCCC2 | i | i | i | -9.8* | i | -13
CCOC(=O)Cn1c(=NC(=O)CSC(C)=O)sc2cc(OC)ccc21 | i | -8.1* | i | 0.52 | i | -11
COc1ccc(C(=O)C(c2ccccc2)N2CCOCC2)cc1 (stereo not drawn) | i | i | i | -1.7 | i | -3
CCOc1ccc(NC(=S)N(C)C)cc1 | i | i | i | 1.2 | i | -7
O=C1NCC(COCc2ccccc2)O1 (stereo not drawn) | i | i | i | 2.2 | i | -6
CC(C)c1ccc(C2C3CSCC=C3C(C#N)=C(N)C2(C#N)C#N)cc1 (stereo not drawn) | i | i | . | 0.33 | 12* | -20
COc1cccc2[nH]c3c(N4CCc5ccccc5C4)ncnc3c12 | i | i | . | 0.5 | i | -8
Cc1ccc(Oc2c(C(N)=O)cc([N+](=O)[O-])cc2[N+](=O)[O-])cc1 | i | i | i | -5.5* | 6* | -15
Cc1ccc(Cl)cc1NC(=S)N/N=C/c1cccc2ccccc12 | 11* | i | i | -0.58 | i | 8.5*
NC(=O)c1ccsc1NC(=O)CSc1nnc(NC2CC2)s1 | . | . | i | . | . | .
COc1ccc(C(=O)On2c(-c3ccc(Br)cc3)nc3ccccc3c2=O)cc1 | 10* | i | i | -0.2 | i | 1
SMILES | KCNQ1 pot | KCNK9 block | KCNK3 block | Kir21 block | KCNQ1 inh | hERG rescue
O=C(Cn1cnc2ccccc21)c1ccccc1 | i | i | i | 0 | i | 5.0*
Nc1ccccc1NC(=O)CCn1c(=S)[nH]c2ccccc2c1=O | i | i | i | -1.2 | i | -9
COc1ccc(CNC(=O)CCN2C(=O)[C@@H]3Cc4ccccc4CN3C2=O)cc1 | i | i | i | 1.1 | i | -12
CNc1c([N+](=O)[O-])cnn1-c1ccc(Cl)cc1 | i | -7.9* | i | 1.2 | i | -6
COc1ccc(CN2CCN(CC(O)Cn3c4ccccc4c4ccccc43)CC2)cc1 (stereo not drawn) | i | i | i | -4.4* | i | -25
COCc1cc(=O)[nH]c(N2CCN(Cc3ccc4c(c3)OCO4)CC2)n1 | i | i | i | 2.1 | i | -2
O=C1C=CC(=O)c2c(O)c(N3CCN(CCOCCO)CC3)c(Br)c(O)c21 | . | . | -11* | . | . | .
CS(=O)(=O)N1CCN(c2ccccc2NC(=O)Cc2ccccc2)CC1 | i | i | i | 0.05 | i | -11
CCOC(=O)c1c(NC(=O)CSc2nnc(C)c(=O)[nH]2)sc2c1CCCC2 | i | i | i | 0.14 | i | -8
CCn1nccc1C(=O)Nc1ccc(Cl)cn1 | i | i | i | 1.8 | i | -8
O=C(CCNc1ccc(Cc2ccncc2)cc1)c1cccc([N+](=O)[O-])c1 | i | i | i | -2.3 | i | -12
COc1ccc(CN(C)C(=O)c2ccc(OCC(=O)Nc3cccc(C(F)(F)F)c3)c(OC)c2)c(OC)c1 | i | i | i | -0.77 | i | -10
CC1CN(C(=O)CSc2nnc(-c3cccs3)n2N)CC(C)O1 (stereo not drawn) | . | . | i | . | . | .
COCCNC(=O)CN(C(=O)Cn1nnc2ccccc21)c1ccc(C)cc1 | i | i | i | 0.1 | i | -5
CCOc1ccc(C(=O)c2cnc3ccccc3c2N2CCN(CC)CC2)cc1 | i | i | i | -1.1 | i | -16
Cc1ccc(Sc2cnn(-c3ccccc3)c(=O)c2Cl)cc1 | i | i | i | -3.2 | 10* | -7
CC(C)CNC(=S)N1CCN(C(c2ccccc2)c2ccccc2)CC1 | i | i | i | -0.3 | i | -8
Cc1cccc(C)c1NC(=O)N1CCC(C(=O)c2ccc(F)cc2)CC1 | i | i | i | 1.5 | i | -10
CCCCCCOC(=O)C[N+](C)(C)CCOC1CC2CCC1(C)C2(C)C (stereo not drawn) | i | i | i | -7.7* | 9* | -29
CCc1ccccc1NC(=O)c1ccccc1Sc1ccc([N+](=O)[O-])cc1Cl | i | -7.2* | i | 0.82 | i | -4
CCCC(=O)C1=C(O)C(C(=O)OC)C(C)(C)CC1=NCc1ccccc1 (stereo not drawn) | i | i | i | -0.29 | i | -3
COc1cccc(C=NCCCN=Cc2cccc(OC)c2O)c1O | i | i | i | -1.5 | i | 5.7*
O=C(/C=C/c1cccc(Br)c1)c1ccc2c(c1)OCO2 | i | -7.8* | i | 1.9 | i | -9
N#Cc1cn(CCOc2ccccc2F)c2ccccc12 | i | -7.5* | i | -1.2 | i | -12
